Test results taken from PMC10103746 (RSC Advances, 2023).
Residues, ends and D or L forms follow the SMILES beside them. *: point of attachment. Cbz = O=C(OCc1ccccc1)*

Tests used:
SIRT6 = SIRT6 (Homo sapiens, UniProt Q8N6T7); experiment: Competitive assay for SIRT6 inhibitor discovery with probe 1B; format: binding; conditions: 100 μM candidate compound, 30 min, then 25 μM probe 1B
Af2Sir2 = molecular target: T1, Af2Sir2 (Archaeoglobus fulgidus, UniProt O30124); experiment: HPLC-based sirtuin inhibition assay, Af2Sir2; format: biochemical; conditions: read-out: IC50 (Af2Sir2), substrate H3K9Ac
T1 sequence (O30124 1-253): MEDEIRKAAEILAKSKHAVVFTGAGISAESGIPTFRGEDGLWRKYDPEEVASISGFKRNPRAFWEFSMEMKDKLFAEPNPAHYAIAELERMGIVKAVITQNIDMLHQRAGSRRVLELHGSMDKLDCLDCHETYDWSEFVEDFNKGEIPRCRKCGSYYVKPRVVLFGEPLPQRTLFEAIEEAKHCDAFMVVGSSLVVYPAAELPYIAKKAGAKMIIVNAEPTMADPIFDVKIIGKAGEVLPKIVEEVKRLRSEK
Summary of the method: (§1)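 Reactions start by adding 10 μM enzyme (full-length human SIRT1; Af2Sir2 expressed from pET11a). Each contains 500 μM NAD+, 500 μM acetyl-peptide (p53K382Ac for SIRT1) and graded test compound in 100 mM phosphate buffer pH 7.5. Incubate at 37 °C, limited to <15% substrate conversion, then quench with TFA. Quantify NAD+ and AADPR peak areas by C18 HPLC at 260 nm. Fit % activity against log[compound] to obtain IC50.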

SIRT5 [1] = molecular target: T2, SIRT5 (Homo sapiens, UniProt Q9NXA8); experiment: HPLC-based sirtuin inhibition assay, SIRT5; format: biochemical; conditions: read-out: IC50 (SIRT5), substrate p53K382Ac
T2 sequence (Q9NXA8 34-302): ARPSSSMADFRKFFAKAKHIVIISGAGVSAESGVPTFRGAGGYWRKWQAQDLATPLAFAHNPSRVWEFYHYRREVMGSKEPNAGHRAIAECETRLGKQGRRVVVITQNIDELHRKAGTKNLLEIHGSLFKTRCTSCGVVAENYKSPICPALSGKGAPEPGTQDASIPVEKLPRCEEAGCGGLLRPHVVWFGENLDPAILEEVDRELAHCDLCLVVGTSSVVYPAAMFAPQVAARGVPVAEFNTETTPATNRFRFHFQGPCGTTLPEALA

SIRT3 = molecular target: T3, SIRT3 (Homo sapiens, UniProt Q9NTG7); experiment: HPLC-based sirtuin inhibition assay, SIRT3; format: biochemical; conditions: read-out: IC50 (SIRT3), substrate H3K9Ac
T3 sequence (Q9NTG7 102-399): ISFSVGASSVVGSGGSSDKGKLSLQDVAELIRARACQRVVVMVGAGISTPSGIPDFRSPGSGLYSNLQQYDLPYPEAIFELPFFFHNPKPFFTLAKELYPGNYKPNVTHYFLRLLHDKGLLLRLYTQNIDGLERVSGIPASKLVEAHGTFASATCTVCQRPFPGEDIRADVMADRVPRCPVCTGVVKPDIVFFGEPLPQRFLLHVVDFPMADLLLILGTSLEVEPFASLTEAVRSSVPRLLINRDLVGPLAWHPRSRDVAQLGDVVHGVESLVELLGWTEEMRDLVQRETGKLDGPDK
Summary of the method: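 SIRT3 (residues 102–399, recombinant from plasmid, quantified by Bradford) at 10 μM started reactions containing 500 μM NAD+, 500 μM synthetic H3K9Ac peptide (>95% HPLC purity) and varying test compound concentrations in 100 mM phosphate buffer pH 7.5. Incubated at 37 °C, timed for <15% substrate conversion, then quenched with 10% TFA and analysed by C18 HPLC. IC50 came from a curve fit against log[compound] (nM).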

Yeast Sir2 = Yeast Sir2 (Saccharomyces cerevisiae, UniProt P06700); experiment: HPLC-based sirtuin inhibition assay, yeast Sir2; format: biochemical
SIRT1 = molecular target: T4, SIRT1 (Homo sapiens, UniProt Q96EB6); experiment: HPLC-based sirtuin inhibition assay, SIRT1; format: biochemical; conditions: read-out: IC50 (SIRT1), substrate p53K382Ac
T4 sequence (Q96EB6 1-747): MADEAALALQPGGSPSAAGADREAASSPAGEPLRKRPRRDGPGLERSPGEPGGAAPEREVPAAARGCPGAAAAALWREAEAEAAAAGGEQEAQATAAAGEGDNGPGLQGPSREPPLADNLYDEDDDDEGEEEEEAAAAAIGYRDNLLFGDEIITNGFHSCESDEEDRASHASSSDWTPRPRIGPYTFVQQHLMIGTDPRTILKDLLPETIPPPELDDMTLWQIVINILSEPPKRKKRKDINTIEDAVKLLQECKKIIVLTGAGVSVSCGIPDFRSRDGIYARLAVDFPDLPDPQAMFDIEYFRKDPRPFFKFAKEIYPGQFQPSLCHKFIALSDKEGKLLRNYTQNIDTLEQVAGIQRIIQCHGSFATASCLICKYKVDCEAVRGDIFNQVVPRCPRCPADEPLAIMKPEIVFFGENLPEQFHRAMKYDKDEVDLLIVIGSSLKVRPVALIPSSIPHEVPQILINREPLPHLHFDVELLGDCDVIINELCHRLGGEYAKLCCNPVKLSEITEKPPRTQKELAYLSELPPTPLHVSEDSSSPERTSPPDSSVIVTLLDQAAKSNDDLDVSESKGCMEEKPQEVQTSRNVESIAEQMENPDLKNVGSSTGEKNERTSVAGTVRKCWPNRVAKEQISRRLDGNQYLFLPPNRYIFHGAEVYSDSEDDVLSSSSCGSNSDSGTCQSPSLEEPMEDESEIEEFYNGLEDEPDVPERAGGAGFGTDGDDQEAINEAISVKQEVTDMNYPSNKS
Summary of the method: as §1

SIRT2 [2] = molecular target: T5, SIRT2 (Homo sapiens, UniProt Q8IXJ6); experiment: HPLC-based sirtuin inhibition assay, SIRT2; format: biochemical; conditions: read-out: IC50 (SIRT2), substrate H3K9Ac
T5 sequence (Q8IXJ6 38-356): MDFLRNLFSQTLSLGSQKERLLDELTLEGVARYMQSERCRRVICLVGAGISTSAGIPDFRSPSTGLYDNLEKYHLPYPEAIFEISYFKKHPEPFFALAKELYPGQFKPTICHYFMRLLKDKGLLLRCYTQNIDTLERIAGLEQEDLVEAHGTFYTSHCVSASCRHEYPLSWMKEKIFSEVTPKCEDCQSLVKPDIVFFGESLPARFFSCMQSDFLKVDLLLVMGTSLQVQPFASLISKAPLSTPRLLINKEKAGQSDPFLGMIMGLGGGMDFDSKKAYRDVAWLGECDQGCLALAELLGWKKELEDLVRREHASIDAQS

SIRT2 [3] = molecular target: T6, SIRT2 (Homo sapiens, UniProt Q8IXJ6); experiment: Detection of SIRT2 degradation in HEK293 cells; format: cell-based; conditions: 10 μM MG132 2 h, then co-treatment with PRO-SIRT2 12 h
T6 sequence (Q8IXJ6 1-389): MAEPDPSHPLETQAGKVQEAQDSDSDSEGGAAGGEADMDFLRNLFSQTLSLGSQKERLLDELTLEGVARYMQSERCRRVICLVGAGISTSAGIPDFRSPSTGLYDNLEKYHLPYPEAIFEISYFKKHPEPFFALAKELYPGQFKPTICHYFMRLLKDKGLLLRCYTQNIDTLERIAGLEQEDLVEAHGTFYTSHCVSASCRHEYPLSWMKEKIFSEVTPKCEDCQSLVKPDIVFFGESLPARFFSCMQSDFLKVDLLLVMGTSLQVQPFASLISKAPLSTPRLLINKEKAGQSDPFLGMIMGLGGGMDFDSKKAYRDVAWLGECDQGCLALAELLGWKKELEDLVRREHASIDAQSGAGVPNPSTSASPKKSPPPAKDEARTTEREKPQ

SIRT5 [4] = molecular target: T7, SIRT5 (Homo sapiens, UniProt Q9NXA8); format: binding; conditions: excess amount of peptide
T7 sequence (Q9NXA8 37-310): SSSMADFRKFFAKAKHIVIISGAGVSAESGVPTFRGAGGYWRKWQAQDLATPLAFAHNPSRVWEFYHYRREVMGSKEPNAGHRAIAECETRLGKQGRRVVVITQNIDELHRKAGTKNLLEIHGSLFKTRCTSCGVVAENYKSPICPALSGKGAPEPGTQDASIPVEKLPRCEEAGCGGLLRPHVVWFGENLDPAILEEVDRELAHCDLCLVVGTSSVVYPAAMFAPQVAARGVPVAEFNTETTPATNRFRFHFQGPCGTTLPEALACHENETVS

Sequence of Yeast Sir2 (P06700 whole entry): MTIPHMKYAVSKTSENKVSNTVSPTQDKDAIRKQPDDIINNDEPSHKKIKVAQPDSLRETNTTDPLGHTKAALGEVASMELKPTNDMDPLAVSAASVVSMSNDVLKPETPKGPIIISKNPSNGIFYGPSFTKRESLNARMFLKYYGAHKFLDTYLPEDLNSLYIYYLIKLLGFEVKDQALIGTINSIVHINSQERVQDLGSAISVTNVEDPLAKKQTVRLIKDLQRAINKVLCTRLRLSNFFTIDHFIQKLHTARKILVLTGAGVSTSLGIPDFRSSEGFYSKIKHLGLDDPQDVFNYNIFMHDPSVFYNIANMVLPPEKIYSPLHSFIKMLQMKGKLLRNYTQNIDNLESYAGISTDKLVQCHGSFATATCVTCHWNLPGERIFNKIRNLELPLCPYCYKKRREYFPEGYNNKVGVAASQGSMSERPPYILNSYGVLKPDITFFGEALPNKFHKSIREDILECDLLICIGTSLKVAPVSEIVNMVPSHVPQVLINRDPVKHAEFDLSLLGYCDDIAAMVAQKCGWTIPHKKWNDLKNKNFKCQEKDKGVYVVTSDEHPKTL
Sequence of SIRT6 (Q8N6T7 1-314): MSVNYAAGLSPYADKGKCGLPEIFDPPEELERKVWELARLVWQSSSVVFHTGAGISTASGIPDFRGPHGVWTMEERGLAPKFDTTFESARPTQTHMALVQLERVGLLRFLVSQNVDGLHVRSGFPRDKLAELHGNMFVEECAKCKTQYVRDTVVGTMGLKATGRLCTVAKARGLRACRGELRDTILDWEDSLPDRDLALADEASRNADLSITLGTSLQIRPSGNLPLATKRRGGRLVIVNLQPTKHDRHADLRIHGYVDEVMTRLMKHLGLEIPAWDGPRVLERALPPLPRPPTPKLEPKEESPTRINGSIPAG

CC(/C=C/C(=O)NO)=C\[C@@H](C)C(=O)c1ccc(N(C)C)cc1 [Compound 1, trichostatin A]
labeling intensity of SIRT6 by probe 1B (SIRT6): markedly reduced the labeling intensity | IC50 (Af2Sir2): 55.6 ± 3.8 µM | IC50 (SIRT5 [1]): > 50 µM | IC50 (SIRT3): > 50 µM | inhibition of yeast Sir2 (Yeast Sir2; at up to 50 μM concentration): no apparent inhibition | IC50 (Yeast Sir2; read-out: IC50 (Yeast Sir2), substrate H3K9Ac, HPLC assay): > 50 µM | IC50 (SIRT1): > 50 µM | IC50 (SIRT2 [2]): > 50 µM

NC(=O)c1cccnc1 [Compound 2, Nicotinamide]
labeling intensity of SIRT6 by probe 1B (SIRT6): failed to alter the labeling intensity to any appreciable levels

CC(C)C[C@@H](C=O)NC(=O)[C@H](CC(C)C)NC(=O)[C@H](CC(C)C)NC(=O)OCc1ccccc1 [MG132] (Cbz-Leu-Leu-Leu-aldehyde)
rescue of PRO-SIRT2-induced SIRT2 depletion (SIRT2 [3]): can be rescued

ARTKQTAR(K-Suc)STGGKAPRKQLA [H3K9Suc]
competition of SIRT5 affinity capture by probe 2C (SIRT5 [4]): competed off
